Assay results from ChEMBL document CHEMBL3091448, “Identification of potent and selective cathepsin S inhibitors containing different central cyclic scaffolds” (J Med Chem, 2013).

Experiments:
Cathepsin K = biological target: T1, Cathepsin K (Homo sapiens, UniProt P43235); experiment: Inhibition of human cathepsin-K using Z-Leu-Arg-AMC as substrate up to 20 mins by fluorescence assay
T1 sequence (P43235 whole entry): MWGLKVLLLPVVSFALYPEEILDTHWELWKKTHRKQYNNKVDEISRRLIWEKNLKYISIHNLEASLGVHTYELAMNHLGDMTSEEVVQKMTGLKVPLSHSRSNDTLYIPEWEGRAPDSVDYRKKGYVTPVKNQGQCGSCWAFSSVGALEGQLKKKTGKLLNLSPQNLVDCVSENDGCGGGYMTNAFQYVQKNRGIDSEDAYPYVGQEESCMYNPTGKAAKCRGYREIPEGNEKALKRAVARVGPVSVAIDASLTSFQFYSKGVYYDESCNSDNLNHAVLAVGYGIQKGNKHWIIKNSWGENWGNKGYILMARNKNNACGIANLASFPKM
Outline: (§1)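 Fluorogenic quenched-peptide cleavage assay. Enzymes at 1 nM in 100 mM potassium phosphate pH 6.5, 5 mM EDTA-Na, 0.001% Triton X-100 and 5 mM DTT. Enzyme was added to the compound dilutions, then 20 μM substrate started the reaction: Z-Val-Val-Arg-AMC, or Z-Leu-Arg-AMC for CatK. Fluorescence (ex 360/em 465 nm) was read over 20 min. IC50 is the mean of ≥2 independent experiments.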

Cathepsin S [1] = biological target: Cathepsin S (Homo sapiens, UniProt P25774); experiment: Inhibition of human cathepsin-S using Z-Val-Val-Arg-AMC as substrate up to 20 mins by fluorescence assay; outline: as §1
Chain of Cathepsin S (Homo sapiens, UniProt P25774) (P25774 whole entry): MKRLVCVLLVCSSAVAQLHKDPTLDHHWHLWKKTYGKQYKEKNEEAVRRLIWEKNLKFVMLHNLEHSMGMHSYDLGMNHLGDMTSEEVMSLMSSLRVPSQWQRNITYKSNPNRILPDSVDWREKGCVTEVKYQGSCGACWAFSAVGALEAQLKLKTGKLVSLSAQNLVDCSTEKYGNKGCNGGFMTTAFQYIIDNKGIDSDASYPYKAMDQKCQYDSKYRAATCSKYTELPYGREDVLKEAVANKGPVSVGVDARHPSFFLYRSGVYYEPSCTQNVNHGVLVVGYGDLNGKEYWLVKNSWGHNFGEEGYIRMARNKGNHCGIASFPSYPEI

A20 = experiment: Inhibition of ovalbumin-induced antigen presentation in mouse A20 cells treated 1 hr before ovalbumin addition incubated for 16 hrs followed by co-cultured with DO10.10 T-cell hybridoma cells for 24 hrs assessed as IL-2 production by luminex single-bead analysis; assay type: functional, cell-based
Outline: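 A20 cells were seeded at 3 × 10⁵/mL and preincubated with compound for 1 h. Ovalbumin was then added (5 mg/mL final) for 16 h. Cells were washed three times with PBS, then DO10.10 T-cell hybridoma cells (2 × 10⁵/mL) were added. After 24 h, IL-2 was quantified by Luminex single-bead assay using two anti-IL-2 antibodies. IC50 is the mean of ≥2 independent experiments.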

Homo sapiens = species on record: Homo sapiens; experiment: Selectivity ratio of IC50 for human cathepsin-K to IC50 for human cathepsin-S
[2] = Drug degradation in NMRI mouse plasma at 1000 ng/mL after 4 hrs; assay type: ADME, cell-free; conditions: read-out: Drug degradation
Outline: (§2)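 Heparinized pooled NMRI mouse plasma was spiked with compound at 1000 ng/mL and incubated at 37 °C in an orbital shaker. Aliquots (n = 3 per time point) were taken at 2 min, 1 h and 4 h and analysed by LC−MS/MS.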

Cathepsin S [3] = biological target: Cathepsin S (Mus musculus, UniProt O70370); experiment: Inhibition of mouse cathepsin-S using Z-Val-Val-Arg-AMC as substrate up to 20 mins by fluorescence assay; outline: as §1
Chain of Cathepsin S (Mus musculus, UniProt O70370) (O70370 whole entry): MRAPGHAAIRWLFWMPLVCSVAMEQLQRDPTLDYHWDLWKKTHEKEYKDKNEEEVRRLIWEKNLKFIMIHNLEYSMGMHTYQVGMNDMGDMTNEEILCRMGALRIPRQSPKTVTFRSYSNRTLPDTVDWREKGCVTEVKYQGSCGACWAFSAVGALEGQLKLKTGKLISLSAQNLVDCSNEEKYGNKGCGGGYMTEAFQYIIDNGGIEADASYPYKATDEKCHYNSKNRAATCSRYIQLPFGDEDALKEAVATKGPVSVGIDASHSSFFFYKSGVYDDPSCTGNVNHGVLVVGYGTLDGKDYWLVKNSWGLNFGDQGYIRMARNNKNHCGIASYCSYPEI

Procathepsin L = Procathepsin L (Homo sapiens, UniProt P07711); experiment: Inhibition of human cathepsin-L using Z-Val-Val-Arg-AMC as substrate up to 20 mins by fluorescence assay; outline: as §1
Chain of Procathepsin L (P07711 whole entry): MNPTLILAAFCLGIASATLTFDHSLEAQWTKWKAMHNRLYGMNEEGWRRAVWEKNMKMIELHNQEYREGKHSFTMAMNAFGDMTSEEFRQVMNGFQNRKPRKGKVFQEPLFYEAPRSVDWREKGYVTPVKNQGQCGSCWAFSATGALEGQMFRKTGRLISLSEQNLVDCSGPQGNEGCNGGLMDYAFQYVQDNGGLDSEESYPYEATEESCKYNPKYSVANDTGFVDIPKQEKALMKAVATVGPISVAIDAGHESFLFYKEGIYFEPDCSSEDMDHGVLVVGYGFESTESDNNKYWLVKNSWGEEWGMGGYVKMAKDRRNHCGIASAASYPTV

Cathepsin B = Cathepsin B (Homo sapiens, UniProt P07858); experiment: Inhibition of human cathepsin-B using Z-Val-Val-Arg-AMC as substrate up to 20 mins by fluorescence assay; outline: as §1
[4] = Effective permeability of the compound by PAMPA; assay type: ADME; conditions: read-out: Peff
[5] = Oral bioavailability in C57Bl/6 mouse at 9 mg/kg; assay type: ADME, organism-based; conditions: in vivo
Outline: (§3)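 Male C57Bl/6 mice, 8 weeks old, 24−29 g. Dosing was by oral gavage at 9 mg/kg as an aqueous microsuspension in gelatin/NaCl (7.5%/0.62%), or by iv bolus at 2 mg/kg in aqueous NaCl/30% 1-methyl-2-pyrrolidone. Terminal blood (n = 2 per time point) was collected into EDTA tubes and spun at 4 °C to obtain plasma. Plasma levels were measured by LC−MS/MS after acetonitrile precipitation. Values are the mean of two experiments.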

[6] = Volume of distribution at steady state in C57Bl/6 mouse at 2 mg/kg, iv and 9 mg/kg, po; assay type: ADME, organism-based; conditions: in vivo, read-out: Vdss; outline: as §3
[7] = Clearance in C57Bl/6 mouse at 2 mg/kg, iv and 9 mg/kg, po; assay type: ADME, organism-based; conditions: in vivo; outline: as §3
[8] = Half life in C57Bl/6 mouse at 9 mg/kg, po; assay type: ADME, organism-based; design: dose 9 mg/kg, route oral; conditions: in vivo; outline: as §3
Mus musculus [9] = experiment: Dose normalized AUC in C57Bl/6 mouse at 9 mg/kg, po; assay type: ADME, organism-based; design: dose 9 mg/kg, route oral; conditions: in vivo; outline: as §3
[10] = Half life in C57Bl/6 mouse at 2 mg/kg, iv; assay type: ADME, organism-based; design: dose 2 mg/kg, route intravenous; conditions: in vivo; outline: as §3
Mus musculus [11] = experiment: Dose normalized AUC in C57Bl/6 mouse at 2 mg/kg, iv; assay type: ADME, organism-based; design: dose 2 mg/kg, route intravenous; conditions: in vivo; outline: as §3
[12] = Metabolic stability in NMRI mouse plasma assessed as compound remaining at 1000 ng/mL after 4 hrs; assay type: ADME, cell-free; conditions: read-out: Stability; outline: as §2
Plasma = experiment: Metabolic stability in human plasma assessed as compound remaining at 1000 ng/mL after 5 hrs; assay type: ADME, cell-free
Mus musculus [13] = experiment: Reduction of ovalbumin-induced IL-2 production in po dosed DO10.11 transgenic BALB/c mouse administered 30 mins before ovalbumin challenge measured after 4 hrs by luminex single-bead analysis; assay type: functional
Outline: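 DO10.11 BALB/c mice carrying a transgenic ovalbumin-peptide TCR were dosed orally with compound, then challenged iv with 1.0 mg low-endotoxin ovalbumin. Plasma IL-2 was measured at 4 h by Luminex bead assay using two anti-IL-2 antibodies. Groups had n = 8, and reduction was expressed versus the ovalbumin challenge group (ANOVA with Dunnett test).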

Compound | IC50 (Cathepsin K) [µM] | IC50 (Cathepsin S [1]) [µM] | IC50 (A20) [µM] | IC50 (Procathepsin L) [µM] | IC50 (Cathepsin B) [µM] | also measured
COc1ccc(C(C#N)NC(=O)[C@@H]2CCCC[C@@H]2NC(=O)/C=C/c2ccccc2)cc1OC (some centres not stated) | 0.016 | 0.64 |  |  |  | 
N#CC1(NC(=O)[C@@H]2C[C@@H](S(=O)(=O)c3ccccc3Cl)CN2C(=O)C2CCCCC2)CC1 | > 25 | 0.0003 | 0.002 | 8.3 |  | metabolised at 4 h, 1000 ng/mL [2]: > 90%; IC50 (Cathepsin S [3]): 0.0002 µM
N#CC1(NC(=O)[C@@H]2C[C@@H](S(=O)(=O)c3ccccc3)C[C@H]2C(=O)N2CCS(=O)(=O)CC2)CC1 | > 25 | 0.004 | 0.816 | 15.8 | 38 | Papp [4]: 0.2 ×10⁻⁶ cm/s
N#CC1(NC(=O)[C@@H]2C[C@@H](S(=O)(=O)c3ccccc3)C[C@H]2C(=O)N2CC3CCC(C2)O3)CC1 | > 25 | 0.001 | 0.016 | 4.1 | 13.1 | 
N#CC1(NC(=O)[C@@H]2C[C@@H](S(=O)(=O)c3ccccc3)C[C@H]2C(=O)N2CCC(O)CC2)CC1 | > 25 |  | 0.371 | 4.6 | 5.7 | Papp [4]: 0.2 ×10⁻⁶ cm/s
N#CC1(NC(=O)[C@@H]2C[C@@H](S(=O)(=O)c3ccccc3)CN2C(=O)c2ccccc2)CC1 | > 25 | 0.013 | 0.217 | > 25 | > 25 | IC50 (Cathepsin S [3]): 0.029 µM
N#CC1(NC(=O)[C@@H]2C[C@@H](S(=O)(=O)c3ccccc3)C[C@H]2C(=O)N2CC(O)C2)CC1 | > 25 | 0.007 | 0.572 | 16.2 | 63.3 | 
CC1CCN(C(=O)[C@@H]2C[C@H](S(=O)(=O)c3ccccc3)C[C@H]2C(=O)NC2(C#N)CC2)CC1 | > 25 |  | 0.002 | 1.9 | 0.7 | Papp [4]: 4.6 ×10⁻⁶ cm/s
CN(C)C(=O)[C@@H]1C[C@H](S(=O)(=O)c2ccccc2)C[C@H]1C(=O)NC1(C#N)CC1 | > 25 | 0.006 | 0.091 | 24.9 | 22.9 | 
CN1CCN(C(=O)[C@@H]2C[C@H](S(=O)(=O)c3ccccc3)C[C@H]2C(=O)NC2(C#N)CC2)CC1 | > 25 | 0.002 | 0.017 | 4.7 | 6.4 | 
N#CC1(NC(=O)[C@@H]2C[C@@H](S(=O)(=O)c3ccccc3)C[C@H]2C(=O)Nc2ccc(F)cc2)CC1 | > 25 | 0.026 | 0.391 | > 25 | > 25 | 
N#CC1(NC(=O)[C@@H]2C[C@@H](S(=O)(=O)c3ccccc3)C[C@H]2C(=O)N2CCNCC2)CC1 | > 25 |  | 1.34 | 2.6 | 13.3 | 
N#CC1(NC(=O)[C@@H]2C[C@@H](S(=O)(=O)c3ccccc3)C[C@H]2C(=O)N2CC3(COC3)C2)CC1 | > 25 |  | 0.248 | 22.2 | 29.7 | 
C[C@@H]1CN(C(=O)[C@@H]2C[C@H](S(=O)(=O)c3ccccc3)C[C@H]2C(=O)NC2(C#N)CC2)C[C@H](C)O1 | > 25 |  | 0.001 | 2.7 | 3.2 | 
N#CC1(NC(=O)[C@@H]2C[C@@H](S(=O)(=O)c3ccccc3)C[C@H]2C(=O)N2CCCCC2)CC1 | > 25 |  | 0.005 | 4.2 | 3.6 | 
CC(=O)N1C[C@H](S(=O)(=O)c2ccccc2Cl)C[C@H]1C(=O)NC1(C#N)CC1 | > 25 | 0.001 | 0.019 | 29.7 | 47.6 | Activity (Mus musculus [13]): Dose-dependent effect; ED50 (Mus musculus [13]): 5 mg/kg; bioavailability [5]: 53%; Vd [6]: 0.5 L/kg; clearance [7]: 29 mL/min/kg; half-life [8]: 30 min; AUC/dose (Mus musculus [9]): 309 ng·h/mL; half-life [10]: 18 min; AUC/dose (Mus musculus [11]): 581 ng·h/mL; remaining at 4 h, 1000 ng/mL [12]: 72%; Stability (Plasma): Stable; IC50 (Cathepsin S [3]): 0.002 µM

Now from value to molecule, other results behind:

IC50 (Cathepsin K) [µM] | IC50 (Cathepsin S [1]) [µM] | IC50 (A20) [µM] | IC50 (Procathepsin L) [µM] | IC50 (Cathepsin B) [µM] | Compound | also measured
> 25 |  | 0.002 |  |  | N#CCNC(=O)[C@@H]1C[C@@H](S(=O)(=O)c2ccccc2C(F)(F)F)C[C@H]1C(=O)N1CCOCC1 | Ratio IC50 (Homo sapiens): > 20000
> 25 |  | 0.003 |  |  | N#CCNC(=O)[C@@H]1C[C@@H](S(=O)(=O)c2ccccc2Cl)C[C@H]1C(=O)N1CCOCC1 | Ratio IC50 (Homo sapiens): > 20000
> 25 |  | 4.51 |  |  | N#CCNC(=O)[C@@H]1C[C@@H](S(=O)(=O)CC2CC2)C[C@H]1C(=O)N1CCOCC1 | Ratio IC50 (Homo sapiens): > 100
> 25 | 0.018 | 0.118 |  |  | N#CCNC(=O)[C@@H]1CN(S(=O)(=O)c2ccccc2C(F)(F)F)C[C@H]1C(=O)N1CCOCC1 | Ratio IC50 (Homo sapiens): > 1000
15.5 | 0.0007 | 0.023 | 11.7 | 6.2 | N#CCNC(=O)[C@@H]1C[C@@H](S(=O)(=O)c2ccccc2)C[C@H]1C(=O)N1CCOCC1 | bioavailability [5]: 18%; Vd [6]: 0.5 L/kg; clearance [7]: 39 mL/min/kg; half-life [8]: 54 min; AUC/dose (Mus musculus [9]): 77 ng·h/mL; half-life [10]: 18 min; AUC/dose (Mus musculus [11]): 427 ng·h/mL; remaining at 4 h, 1000 ng/mL [12]: 99%; Stability (Plasma): Stable; IC50 (Cathepsin S [3]): 0.001 µM; Ratio IC50 (Homo sapiens): > 20000
> 25 | 0.002 | 0.029 | 17 | 7.1 | N#CC1(NC(=O)[C@@H]2C[C@@H](S(=O)(=O)c3ccccc3)C[C@H]2C(=O)N2CCCC2)CC1 | 
> 25 | 0.003 | 0.043 | > 25 | > 25 | CC(C)(C#N)NC(=O)[C@@H]1C[C@@H](S(=O)(=O)c2ccccc2)C[C@H]1C(=O)N1CCOCC1 | 
29.7 |  | 0.012 | 12.2 | 8.5 | N#CC1(NC(=O)[C@@H]2C[C@@H](S(=O)(=O)c3ccccc3)C[C@H]2C(=O)N2CCOCC2)CC1 | 
> 25 | 0.01 | 0.044 | 33.6 | 39.4 | N#CC1(NC(=O)[C@@H]2C[C@@H](S(=O)(=O)c3ccccc3)C[C@H]2C(=O)N2CCC2)CC1 | 
0.855 | 0.83 | 0.925 |  |  | N#CCNC(=O)[C@@H]1CC(F)(F)C[C@H]1C(=O)N1CCOCC1 | Ratio IC50 (Homo sapiens): 1
> 25 |  | 0.236 | > 25 | > 25 | N#CC1(NC(=O)[C@@H]2C[C@@H](S(=O)(=O)c3ccccc3)C[C@H]2C(=O)N2CCOCC2)CCC1 | 
> 25 | 0.271 | 4.24 |  |  | N#CCNC(=O)[C@@H]1CN(S(=O)(=O)c2ccccc2)C[C@H]1C(=O)N1CCOCC1 | Ratio IC50 (Homo sapiens): > 90
> 25 | 0.012 | 0.208 |  |  | N#CCNC(=O)[C@@H]1CN(S(=O)(=O)c2ccccc2Cl)C[C@H]1C(=O)N1CCOCC1 | Ratio IC50 (Homo sapiens): > 1000
